The values below come from paper PMC10694828 (RSC Advances, 2023).

Each structure is given as a SMILES string.

The target of data set [1] is T1, recombinant human MAO-A (Homo sapiens, UniProt P21397).
T1 sequence (P21397 1-527): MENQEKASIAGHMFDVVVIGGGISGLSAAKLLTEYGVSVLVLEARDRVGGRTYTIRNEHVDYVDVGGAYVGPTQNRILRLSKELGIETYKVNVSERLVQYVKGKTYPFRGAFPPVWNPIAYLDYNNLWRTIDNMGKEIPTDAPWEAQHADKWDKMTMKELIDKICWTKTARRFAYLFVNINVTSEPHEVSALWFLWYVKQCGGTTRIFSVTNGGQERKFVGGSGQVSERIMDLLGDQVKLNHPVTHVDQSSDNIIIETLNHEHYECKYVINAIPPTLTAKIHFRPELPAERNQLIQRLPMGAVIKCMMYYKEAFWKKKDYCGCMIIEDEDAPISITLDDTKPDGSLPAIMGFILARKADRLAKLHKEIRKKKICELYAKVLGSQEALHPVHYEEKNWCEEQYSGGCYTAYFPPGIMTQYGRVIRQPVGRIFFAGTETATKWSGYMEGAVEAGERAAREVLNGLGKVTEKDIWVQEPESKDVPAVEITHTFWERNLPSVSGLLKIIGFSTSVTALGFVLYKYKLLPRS
Description: MAO-A inhibition, continuous assay with kynuramine. In kind it is biochemical. Conditions: for remaining activity at 10 µM: read-out: Residual activity at 10 μM (%) MAO-A.

Data set [2] deals with T2, MAO-B (Homo sapiens, UniProt P27338).
T2 sequence (P27338 1-520): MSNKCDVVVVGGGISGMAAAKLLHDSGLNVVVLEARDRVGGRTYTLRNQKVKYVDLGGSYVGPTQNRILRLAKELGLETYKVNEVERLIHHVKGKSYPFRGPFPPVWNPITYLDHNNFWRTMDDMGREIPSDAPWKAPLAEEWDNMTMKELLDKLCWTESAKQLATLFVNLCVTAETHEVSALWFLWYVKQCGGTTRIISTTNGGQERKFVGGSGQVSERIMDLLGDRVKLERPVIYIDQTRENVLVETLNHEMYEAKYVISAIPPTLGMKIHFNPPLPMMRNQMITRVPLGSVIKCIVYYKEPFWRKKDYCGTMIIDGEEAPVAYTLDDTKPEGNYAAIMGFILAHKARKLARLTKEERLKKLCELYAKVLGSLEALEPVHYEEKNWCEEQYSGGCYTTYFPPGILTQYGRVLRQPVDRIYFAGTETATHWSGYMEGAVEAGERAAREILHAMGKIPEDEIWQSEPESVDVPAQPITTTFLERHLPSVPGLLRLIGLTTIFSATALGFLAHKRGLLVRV
As to the kind of experiment: MAO-B inhibition, continuous assay with benzylamine. The conditions noted are these: for SI (selectivity index for MAO-B compared to MAO-A): (IC50 of MAO-A)/(IC50 of MAO-B); for remaining activity at 10 µM: read-out: Residual activity at 10 μM (%) MAO-B. The format is biochemical.

In data set [3] the target is T2, MAO-B. Description: Reversibility of MAO-B inhibition by dialysis. In kind it is biochemical. The conditions noted are these: for Reversibility of MAO-B inhibition: dialysis; for Relative MAO-B activity, undialyzed (AU) / Relative MAO-B activity, dialyzed (AD): ~2.0 times IC50, 30 min preincubation; for Relative MAO-B activity, dialyzed (AD): dialyzed 6 h with two buffer changes.

Data set [4] addresses T2, MAO-B. Description: Enzyme kinetics of MAO-B inhibition. In kind it is biochemical. The conditions noted are these: for Inhibition type for MAO-B: Lineweaver–Burk plots. The method in brief: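 Recombinant human MAO-B. Activity was followed continuously by absorbance at 250 nm with benzylamine as substrate at five concentrations (0.0375–0.60 […]). Three inhibitor concentrations were tested against each substrate level. The inhibition pattern and Ki came from Lineweaver–Burk plots and from secondary plots of slope versus inhibitor concentration.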

Data set [5] can be described thus: PAMPA for BBB permeation. The conditions noted are these: for Papp: PAMPA; for Experimental Pe / Prediction (CNS permeation): PAMPA-BBB. In kind it is in vitro ADME. In outline: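 Passive BBB permeation by PAMPA on a filter membrane with 0.45 micron pores, 125 microns thick. Drug concentrations in donor, receiver and reference wells were measured by UV spectroscopy. Pe (10−6 cm s−1) was calculated as […]. Pe > 4.00 was classed CNS+ (high permeation).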

Consider `O=C1Nc2ccccc2/C1=N/N=Cc1ccc(OCc2ccccc2)cc1` [ISB1, (3Z)-3-((4-(benzyloxy)benzylidene)hydrazineylidene)indolin-2-one], for which, in data set [1], the IC50 (usually the concentration that gives 50% inhibition) came out at 6824 ± 49 nM and the remaining activity at 10 µM was 38.78 ± 0.25%. In data set [2], the IC50 stood at 124 ± 7 nM, the “SI (selectivity index for MAO-B compared to MAO-A)” value came to 55.03 and the remaining activity at 10 µM was -8.77 ± 0.14%. In addition, in data set [3], the “Reversibility of MAO-B inhibition” value is listed as “reversible”; the “Relative MAO-B activity, undialyzed (AU)” value worked out at 31.61%; the “Relative MAO-B activity, dialyzed (AD)” value was 83.77%. Besides, in data set [4], the Ki (commonly a measure of affinity in units of concentration, obtained from inhibition or displacement) was determined as 55 ± 10 nM and the “Inhibition type for MAO-B” value was “competitive”. In data set [5], the Papp (in general, the rate of passage across a membrane or cell layer, normalised by area and donor concentration) was found to be 4.93 ± 0.13 ×10⁻⁶ cm/s; the “Experimental Pe” value is given as “higher than 4.0 ×10^−6 cm s^−1”; the “Prediction (CNS permeation)” value was “CNS+ (Pe (10^−6 cm s^−1) > 4.00: CNS+ (high permeation))”.
`O=C1Nc2ccc(F)cc2C1=NN=Cc1ccc(OCc2ccccc2)cc1` [ISB3]: in data set [1], the IC50 was more than 40000 nM and the remaining activity at 10 µM was found to be 74.5 ± 0.95%. Further, in data set [2], the IC50 is 13900 ± 204 nM, the “SI (selectivity index for MAO-B compared to MAO-A)” value is recorded as more than 2.87 and the remaining activity at 10 µM turned out to be 59.6 ± 1.11%.
For the molecule `O=C1Nc2ccccc2C1=NN=Cc1cccc(OCc2ccccc2)c1` [ISBB1], in data set [1], the half-inhibitory concentration (IC50) was 1570 ± 48 nM and the remaining activity at 10 µM amounted to 4.84 ± 1.61%. Further, in data set [2], 540 ± 29 nM corresponded to half-maximal inhibition (IC50), the “SI (selectivity index for MAO-B compared to MAO-A)” value amounted to 2.91 and the remaining activity at 10 µM stood at 1.99 ± 0.86%.
On to `O=C1Nc2ccccc2/C1=N/N=Cc1ccc(OCc2cccc(F)c2)cc1` [ISFB1, (3Z)-3-((4-((3-fluorobenzyl)oxy)benzylidene)hydrazineylidene)indolin-2-one], for which, in data set [1], the IC50 is 678 ± 6 nM and the remaining activity at 10 µM was found to be 4.17 ± 0.32%. Besides, in data set [2], the IC50 came to 135 ± 2 nM and the remaining activity at 10 µM is -3.03 ± 0.24%. Moreover, in data set [3], the “Reversibility of MAO-B inhibition” value is recorded as “reversible”; the “Relative MAO-B activity, undialyzed (AU)” value came to 31.42%; the “Relative MAO-B activity, dialyzed (AD)” value is 79.32%. Also, in data set [4], the inhibitory constant (Ki) was 69 ± 25 nM and the “Inhibition type for MAO-B” value is reported as “competitive”. Moreover, in data set [5], the apparent permeability (Papp) is 4.09 ± 0.24 ×10⁻⁶ cm/s, the “Experimental Pe” value is recorded as “higher than 4.0 ×10^−6 cm s^−1” and the “Prediction (CNS permeation)” value was “CNS+ (Pe (10^−6 cm s^−1) > 4.00: CNS+ (high permeation))”.
Turning to `O=C1Nc2ccc(Br)cc2C1=NN=Cc1ccc(OCc2cccc(F)c2)cc1` [ISFB2], in data set [1], the IC50 was more than 40000 nM and the remaining activity at 10 µM worked out at 88.5 ± 1.38%. Further, in data set [2], the IC50 worked out at 16000 ± 308 nM, the “SI (selectivity index for MAO-B compared to MAO-A)” value is more than 2.49 and the remaining activity at 10 µM came to 57.6 ± 1.1%.
